# Data: PMC8395693 (JACS Au, 2021)
# Tested on: not given
# Assay: not given
# Conditions: based on gold; cited from earlier work
row,SMILES,MTD (maximum tolerated dose) [mg/kg]
1,CC(=O)OC[C@H]1O[C@@H]([S-])[C@H](OC(C)=O)[C@@H](OC(C)=O)[C@@H]1OC(C)=O.CCP(CC)CC.[Au+] [auranofin],12

# Tested on: MDA-MB-231
# Assay: Transmission electron microscopy of mitochondrial morphology
# Assay type: cell-based
# Conditions: AuTri-9 10 µM, 1 h
# Method in brief: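 MDA-MB-231 cells were exposed to the test compound for 1 h. Vehicle wells received 1% DMSO. Reference inducers were run alongside: staurosporine (apoptosis), hydrogen peroxide (necrosis), rapamycin (autophagy) and erastin (ferroptosis). Mitochondria were imaged by TEM. Maximal cristae width was measured in 10 randomly chosen cells on randomly chosen mitochondria, with up to 3 cristae per mitochondrion and 100 cristae per cell, given as mean ± s.e.m.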
row,SMILES,morphological changes in mitochondria (TEM)
1,"OO [H2O2, hydrogen peroxide]",mitochondrial structure remains intact
2,CCOc1ccccc1-n1c(C(C)N2CCN(C(=O)COc3ccc(Cl)cc3)CC2)nc2ccccc2c1=O (centres unmarked) [erastin],mitochondrial shrinkage
3,CO[C@H]1C[C@@H]2CC[C@@H](C)[C@@](O)(O2)C(=O)C(=O)N2CCCC[C@H]2C(=O)O[C@H]([C@H](C)C[C@@H]2CC[C@@H](O)[C@H](OC)C2)CC(=O)[C@H](C)/C=C(\C)[C@@H](O)[C@@H](OC)C(=O)[C@H](C)C[C@H](C)/C=C/C=C/C=C/1C [rapamycin],no distinct morphological changes to mitochondria
4,CN[C@@H]1C[C@H]2O[C@@](C)([C@@H]1OC)n1c3ccccc3c3c4c(c5c6ccccc6n2c5c31)C(=O)NC4 [staurosporine],no distinct morphological changes to mitochondria

# Tested on: MDA-MB-231
# Assay: Cell viability
# Assay type: cell-based
# Conditions: Homo sapiens, MDA-MB-231, 72 h, read-out: IC50 value
# Method in brief: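 Test compounds were added from stock solutions so that the final DMSO was <1%, and MDA-MB-231 cells were incubated with them for 72 h. Viability was read after exposure and IC50 derived. Data are mean ± s.e.m., n = 3.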
row,SMILES,IC50 [µM]
1,"c1cnc2c(c1)ccc1cccnc12 [1,10-phenantrholine]",7.21 ± 1.68
2,"Cc1ccnc2c1ccc1c(C)ccnc12 [4,7-dimethylphenanthroline]",14.1 ± 2.58

# Same assay, conditions: read-out: IC50 value; MDA-MB-231, MTT assay, 72 h, mean ± s.e.m., n = 3
row,SMILES,IC50 [µM]
1,[Au+].[F][Sb-]([F])([F])([F])([F])[F].c1ccc(-c2ccccn2)nc1.c1ccc(P(c2ccccc2)c2ccccc2)cc1 [AuTri-3],6.56 ± 0.354
2,[Au+].[F][Sb-]([F])([F])([F])([F])[F].c1ccc([As](c2ccccc2)c2ccccc2)cc1.c1cnc2c(c1)ccc1cccnc12 [AuTri-4],3.98 ± 0.359
3,[F][Sb-]([F])([F])([F])([F])[F].[Na+] [NaSbF6],> 50
4,CC(=O)OC[C@H]1O[C@@H]([S-])[C@H](OC(C)=O)[C@@H](OC(C)=O)[C@@H]1OC(C)=O.CCP(CC)CC.[Au+] [auranofin],1.31 ± 0.15
5,c1ccc(-c2ccnc3c2ccc2c(-c4ccccc4)ccnc23)cc1 [bathophenanthroline],7.48 ± 1.64
6,c1ccc(-c2ccccn2)nc1 [bipyridine],17.5 ± 0.354
7,N.N.[Cl][Pt][Cl] [cisplatin],34.6 ± 0.783
